The record followed here is ChEMBL document CHEMBL1125042, “Hypolipidemic activity of rifamycin derivatives” (J Med Chem, 1990).

Structures are written as SMILES. Values after ≈ are worked out from the molar mass of the structure shown.

By MIC is commonly meant the least concentration at which growth counts as inhibited. A lower MIC goes with greater potency.

Holding throughout (assay type): functional
For one assay, the system named is Staphylococcus aureus. In words: Antibacterial activity against Staphylococcus aureus 10B. In a few lines: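 Agar dilution on DST agar with 2-fold drug dilutions. Inoculum of 10⁴ viable S. aureus 10B was taken from liquid-nitrogen stock, thawed 30 min and not subcultured. It was applied by multipoint replicator and incubated overnight at 37 °C. MIC is the lowest concentration inhibiting growth relative to control cultures.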

For assay [1], the species on record is Rattus norvegicus. Nature of the assay: Compound was tested for hypolipidemic activity in male rats, cholesterol was determined in serum. In a few lines: (§1)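 Male Wistar rats (200–230 g), eight per group, were dosed orally in PEG 400 at 8 a.m. for 4 days, plus a second dose at 4 p.m. on day 4. Rats were fasted 16 h and killed 16 h after the last dose. Sera from pairs of rats were pooled. LDL (up to 1.040 g/cm³) was separated by ultracentrifugation and the HDL infranatant taken. Cholesterol was measured enzymatically. Results are % versus vehicle control, mean ± SEM of four pools, Student's t test.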

The species named for assay [2] is Rattus norvegicus. In words: Hypolipidemic activity was determined in male rats, and low-density lipoprotein level was determined. In a few lines:
as §1

For assay [3], the species on record is Rattus norvegicus. Nature of the assay: Hypolipidemic activity was determined in male rats, and high-density lipoprotein level was determined. In a few lines:
as §1

For the molecule `COc1c(C)c2c3c4c1C(=O)C(=C(N1CCN(Cc5c(C)cc(C)cc5C)CC1)C4=O)NC(=O)/C(C)=C\C=C\C(C)C(O)C(C)C(O)C(C)C(OC(C)=O)C(C)C(OC)/C=C/OC(C)(O2)C3=O` (centres undefined), in the assay with Staphylococcus aureus, the MIC turned out to be 1 µg/mL (≈ 1.08 µM). For the same molecule, the figures for the Activity in the assay filed under Rattus norvegicus [1], in the assay listed under Rattus norvegicus [2] and in the assay filed under Rattus norvegicus [3] were -4%, 1% and -6%, respectively.
